# This is a sample that favours compounds with a hit; in the whole collection about 1.4% have one here.
# RBBP9 inhibitor – human RBBP9 inhibitors, primary screen, biochemical, fluorescence polarization, FP-Rh probe, HTS; hit rate 0.2% among 220,000; Serine hydrolase RBBP9 (Homo sapiens), O75884; recombinant RBBP9; inhibition, % at 7.94 µM;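 active means inhibition above the campaign mean of all tested compounds plus 3 SD, cut at about 14% in these data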;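 further: plate controls were DMSO wells with RBBP9 for no effect and wells lacking RBBP9 protein for full effect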
# Target sequence (O75884 whole entry, looked up): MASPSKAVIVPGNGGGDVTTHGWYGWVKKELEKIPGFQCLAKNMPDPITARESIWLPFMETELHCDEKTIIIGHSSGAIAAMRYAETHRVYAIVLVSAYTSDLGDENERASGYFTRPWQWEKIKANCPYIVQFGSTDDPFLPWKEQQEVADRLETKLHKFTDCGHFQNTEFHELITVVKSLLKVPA
#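 Material: RBBP9 protein. Amount: RBBP9 at 2.5 µM in dispensed solution, before mixing. Schedule: 30 min then 45 min, 25 °C. Medium: Tris buffer pH 8.0, NaCl, Pluronic. Measured by: fluorescence polarization. Measure: percent inhibition from mP, scaled between DMSO and no-protein wells. Replication: one well per compound.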
# HTRA1 inhibitor – HTRA1 serine protease inhibitors, primary screen, biochemical, fluorescence polarization, HTS; AID 504803, 2011; Q92743; hit rate 0.5% among 340,000; inhibition, % at 5.96 µM; recombinant HTRA1, FP-rhodamine activity-based probe; in the data active means inhibition above about 36%;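 further: 0% = enzyme with DMSO and 100% = wells lacking enzyme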
# ABHD4 inh – ABHD4 inhibitors, primary screen, biochemical, fluorescence polarization, mouse | (Lyso)-N-acylphosphatidylethanolamine lipase (Mus musculus), Q8VD66 | purified mABHD4, FP-Rh probe fluorescence polarization | hit rate 0.54% among 370,000 | inhibition, % at 8.92 µM;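 active means inhibition exceeding the mean over every tested compound plus 3 SD, cut at about 30% in these data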;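 further: 0% = plate median of compound wells and 100% = S159A mutant with DMSO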
# Target sequence (Q8VD66 whole entry, looked up): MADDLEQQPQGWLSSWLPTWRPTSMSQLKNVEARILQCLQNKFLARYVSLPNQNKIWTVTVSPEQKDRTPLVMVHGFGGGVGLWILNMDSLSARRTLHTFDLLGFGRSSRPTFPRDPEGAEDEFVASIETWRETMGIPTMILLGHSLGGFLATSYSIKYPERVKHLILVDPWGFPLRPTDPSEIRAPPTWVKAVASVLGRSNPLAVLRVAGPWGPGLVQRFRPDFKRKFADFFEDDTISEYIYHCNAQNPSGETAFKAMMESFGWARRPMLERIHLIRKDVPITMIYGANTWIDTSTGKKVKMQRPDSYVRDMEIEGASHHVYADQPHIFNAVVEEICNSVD
#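 Material: mouse ABHD4 enzyme, wild type; Benchmarks: S159A mutant high control, sample median low control; Buffer or medium: HEPES pH 7.0, NaCl, Pluronic buffer; Signal: fluorescence polarization; Read-out: percent inhibition of probe binding, normalized to plate controls; Timing: pre-incubation 45 min, probe exposure 60 min, at 25 °C; Dosing: 8.92 µM, single dose.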
# SIAE inh – human SIAE inhibitors, primary screen, biochemical, fluorescence polarization, FP-Rh probe, 1536-well HTS | Sialate O-acetylesterase (Homo sapiens), Q9HAT2 | hit rate 0.69% among 370,000 | SIAE FP-Rh probe binding | AID 1053197, 2014 | inhibition, % at 9.66 µM;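 active means inhibition above a cutoff: mean of compounds within the control limits plus 3 SD of those, cut at about 17% in these data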;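 further: 0% = plate median of compound wells and 100% = probe without SIAE protein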
# HTRA1 inh conf – HTRA1 protease inhibitors, retest, confirmation, biochemical, fluorescence polarization; shares compounds with HTRA1 inhibitor; recombinant HTRA1, FP-rhodamine activity-based probe; inhibition, % at 5.96 µM; hit rate 66% among 1,600; AID 540248, 2011;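 active means mean inhibition over three repeats above a set limit taken from the earlier primary screen, cut at about 37% in these data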;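 further: 0% = HTRA1 with DMSO and 100% = wells lacking HTRA1; inhibitors block probe binding so polarization drops and inhibition rises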
# ABHD4 confirm – ABHD4 inhibitors, retest, confirmation, biochemical, fluorescence polarization, mouse; hit rate 55% among 1,800; shares compounds with ABHD4 inh; inhibition, % at 8.92 µM; AID 720658, 2013; purified mABHD4, FP-Rh probe fluorescence polarization;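 active means mean inhibition across replicates above the hit cutoff set in the primary screen, cut at about 30% in these data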;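 further: 0% = wild-type ABHD4 with DMSO and 100% = catalytically dead S159A mutant with DMSO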
# SIAE confirm – human SIAE inhibitors, retest, confirmation, biochemical, fluorescence polarization, FP-Rh probe, triplicate; AID 1117263, 2014; SIAE FP-Rh activity-based probe; hit rate 13% among 2,300; shares compounds with SIAE inh; inhibition, % at 9.66 µM;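 active means mean inhibition of the replicates above the hit cutoff set in the primary screen, cut at about 17% in these data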;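 further: 0% = SIAE with DMSO and probe and 100% = probe without SIAE; inhibitors lower polarization as more probe stays unbound to SIAE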
# * marks the source's active call; other numbers are inactive results; · = no result given; + = active, no number.
SMILES,RBBP9 inhibitor,HTRA1 inhibitor,ABHD4 inh,SIAE inh,HTRA1 inh conf,ABHD4 confirm,SIAE confirm
CCCCn1nc(C(=O)NCC(c2cccs2)N2CCOCC2)c2ccccc2c1=O (configuration not stated),·,-9,-6,-9,·,·,·
Cc1cccc(/C=C/C(=O)c2cc(Br)ccc(=O)c2O)c1,1,57*,36*,9,59*,26,·
Brc1ccc(N/N=C(/N=Nc2nn[nH]n2)c2ccccc2)cc1,2,62*,91*,17*,88*,104*,·
COc1cc(NCc2ccccc2O)c2ncccc2c1,-7,11,1,8,·,·,·
CC(C)C(=O)NC(c1cccc([N+](=O)[O-])c1)c1ccc2cccnc2c1O (configuration not stated),·,44*,11,22*,46*,·,11
COC(=O)CCCC1=CC2=CC(=O)C(C)(OC(=O)c3cccs3)C(=O)C2=CN1CCc1c[nH]c2ccccc12 (configuration not stated),·,29,12,10,·,·,·
O=[N+]([O-])c1cc2oc3c(c2c(C=NCc2ccccc2)c1O)CCCC3,-5,43*,31*,28*,54*,31*,-10
O=S1(=O)c2ccc(N3CCSCC3)cc2Oc2ccccc2CN1Cc1cn(Cc2ccc(F)cc2)nn1,·,·,-5,-6,·,·,·
COc1cccc2c1C(=O)c1c(O)c3c(c(O)c1C2=O)CC(O)(C(=O)CO)CC3OC1CC(N(C)C)C(O)C(C)O1 (configuration not stated),·,68*,79*,61*,66*,61*,40*
COC(=O)C[C@@H]1C=C[C@H](NC(=O)Nc2cc(F)ccc2F)[C@@H](CO)O1,·,·,-13,1,·,·,·
COc1ccccc1N1CCN(Cc2cc(Br)c(O)c3ncccc23)CC1,-8,55*,22,29*,82*,·,22*
Nc1cccc2c(=O)c3ccccc3[nH]c12,·,55*,60*,30*,18,41*,5
OCc1ccc(O)c2ncccc12,2,22,8,15,·,·,·
CC(=O)N1[C@H](Cc2ccccc2)C=C[C@]1(C)C(=O)NCCN1CCOCC1,·,-11,-9,-2,·,·,·
CN(C)c1ccc(N/C=C/C(=O)C(C)(C)C)cc1,4,59*,26,17*,4,·,-3
CNc1ccc(Br)cc(C(=O)/C=C/c2cccc(Cl)c2Cl)c1=O,-5,65*,42*,14,33,35*,·
C[C@@H](NC(=O)/C(C#N)=C/c1ccc(O)c(O)c1)c1ccccc1,·,68*,54*,11,91*,28,·
Cc1ccc2[nH]c(C)c(/C=N/Nc3nc4ccccc4s3)c2c1,-3,49*,31*,41*,53*,43*,17
COc1ccc(CCn2c(O)cc3nn(-c4nc5ccccc5s4)c(=O)c-3c2C)cc1,8,42*,37*,2,88*,17,·
Oc1ccc(-c2nc(-c3ccc(O)c(O)c3)cs2)cc1,14,55*,33*,11,55*,32*,·
O=C1C=C(O)c2c(O)cc(O)c(O)c2C1=O,·,78*,84*,51*,56*,57*,10
Cc1cc(SCC(=O)N/N=C/c2ccc(O)c(O)c2)c(C)cc1Br,-7,77*,14,21*,76*,·,-19
Clc1ccc(C2Nc3cccc4cccc(c34)N2)c(Cl)c1,·,54*,30*,20*,24,32*,6
O=C(O)[C@@H]1[C@H]2C[C@H]3c4[nH]c5ccccc5c4CCN3C[C@@H]2CC[C@@H]1O,·,45*,39*,24*,7,32*,15
Cc1cc(C)c(C)c(N=Nc2nc3ccccc3n2C)c1C,0,37*,40*,9,43*,55*,·
SMILES,RBBP9 inhibitor,HTRA1 inhibitor,ABHD4 inh,SIAE inh,HTRA1 inh conf,ABHD4 confirm,SIAE confirm
CCOc1cc(/C=N/Nc2ccc(S(=O)(=O)Nc3ccccc3C(=O)O)cc2[N+](=O)[O-])cc(Cl)c1O,·,75*,73*,32*,68*,86*,16
O=C(O)/C=C\C(=O)Nc1ccc(N2CCN(c3ccc(Cl)cc3)CC2)cc1,5,44*,33*,28*,7,10,2
O=C(c1cc(O)c(O)c([N+](=O)[O-])c1)c1ccccc1F,·,48*,37*,14,63*,32*,·
O=C(O)c1ccc(N=N/C(=N\Nc2ccc(C(=O)O)cc2)c2ccccc2)cc1,·,10,25,-10,·,·,·
COc1ccc(N2CCN(C(=O)c3ccccc3N(C)S(=O)(=O)c3ccc(C)cc3)CC2)cc1,·,0,-3,0,·,·,·
O=C(Cc1c[nH]c2ccccc12)Nc1ccc(Nc2cccnc2)c(-c2ccc(Cl)c(Cl)c2)c1,·,·,22,10,·,·,·
NC(CO)c1csc(Nc2ccc(C(F)(F)F)cn2)n1 (configuration not stated),·,·,-2,-2,·,·,·
CN(C)CCN(Cc1ccc(Cl)cc1)c1ccccn1,8,5,-6,0,·,·,·
C=CCn1cc(/C=N/Nc2nc3ccccc3[nH]2)c2ccccc21,3,41*,25,56*,42*,·,53*
CC1CN(S(=O)(=O)c2cc(C(=O)N(C)Cc3cccs3)ccc2Cl)CC(C)O1 (configuration not stated),·,-7,-5,0,·,·,·
N#CCCCn1c(=O)oc2ccccc21,-9,3,0,0,·,·,·
O=C(N/N=C/c1ccc(O)c(O)c1)c1ccc(CSc2cccc3cccnc23)cc1,-12,57*,23,42*,85*,·,16
C/C(=N\NC(=O)c1cc(O)ccc1O)c1cccc(NC(=O)c2ccc(Cl)cc2)c1,·,44*,57*,26*,17,42*,10
CSCCC(c1nc2ccccc2[nH]1)n1c(-c2ccc3ncccc3c2)nc2ccccc21 (configuration not stated),·,·,-8,-5,·,·,·
Nc1cc(OCC(F)(F)F)cc([N+](=O)[O-])c1,-8,-3,8,-1,·,·,·
CCOC(=O)c1c(C)n(C)c2cc([N+](=O)[O-])c(O)c([N+](=O)[O-])c12,-4,-1,9,1,·,·,·
